A selection: hits, their analogues and other compounds. The true share with any hit is near 2.3%.
EWS-Fli block: EWS/Fli-driven NR0B1 reporter inhibitors, primary screen, A673 cells, NR0B1 luciferase, luminescence, MLPCN library | viability-normalised | inhibition, % at 12.6 µM | 350,000 tested, 0.67% active | AID 651661, 2012;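 active means mean inhibition of at least 50% after viability correction, with every replicate also passing that limit; inconclusive means mean reaches 50% but only one of two replicates passes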;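 further: firefly luciferase signal divided by Alamar Blue viability fluorescence both relative to DMSO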
TROY signal inh: inhibitors of TROY-driven NF-kB signaling, primary screen, Q293 LMP1-TROYcd cells, NF-kB luciferase, uHTS; inhibition, % at 10 µM; 360,000 tested, 0.98% active; Q293 LMP1-TROYcd NF-kB luciferase reporter, 4 h;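 active means compounds whose plate-normalised and pattern-corrected inhibition of the luciferase reporter signal at the single screening dose is 50% or more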
TWEAK-Fn14 inh: inhibitors of TWEAK-Fn14 signaling, primary screen, luciferase reporter cells, uHTS; TWEAK-stimulated Fn14 reporter cells, luciferase luminescence, 8 h; AID 1159606, 2016; inhibition, % at 10 µM; 360,000 tested, 2% active; in the data active means inhibition above about 50%
LGR2 inh: inhibitors of bursicon-induced LGR2 CRE-luciferase signal, primary screen, cell-based, HEK293, CRE-luciferase reporter, bursicon stimulation; bursicon-stimulated, 4 h; inhibition, % at 9.99 µM; 380,000 tested, 0.35% active; AID 720647, 2013;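 active means drop in luminescence signal, shown as inhibition above about 50% in the replicate tests, limit read from the data, passing the limit was not always enough; inconclusive means probably only some replicates passing the limit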;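 further: agonist challenge used bursicon conditioned medium at about half maximal strength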
FN deposit inh: inhibitors of fibronectin matrix deposition, primary screen, AH1F cells, Alexa488-fibronectin fluorescence, plate reader; inhibition, % at 12.6 µM; AH1F fibroblasts, overnight; AID 743247, 2014; 350,000 tested, 0.086% active;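 active means mean inhibition across replicates of 30% or more, regardless of how many single replicates reach that level; inconclusive means mean under 30% yet at least half of replicates reach 30%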;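 further: positive control wells lacked labelled fibronectin entirely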
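Test system: AH1F fibroblast monolayer depositing Alexa488-labelled fibronectin into matrix. Input: 10000 cells per well. Technique: fluorescence, ex 485 nm, em 525 nm. Buffer or medium: DMEM plus 2% serum, read in PBS. Timing: 1 h cell adhesion before compound, then overnight fibronectin incubation. Compound: single dose, pinned. Read-out basis: inhibition from reduced deposited-fibronectin fluorescence.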
XiGFP reactiv: activators of inactive X chromosome reactivation, primary screen, imaging, XiGFP fibroblasts, GFP high-content imaging, set 2 | XiGFP mouse fibroblasts, % GFP-positive cells imaging, 3 d; cells co-treated with 5-aza-dC sensitizer; scaled so ellipticine positive control = 100% | activation, % at 7.58 µM | 360,000 tested, 0.055% active;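 active means mean normalized replicate activation at least 10% and every replicate at or above 10%; inconclusive means only one of the two criteria met; inactive means mean below 10% and not all replicates reach 10%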;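 further: 0% = median of on-plate neutral control wells and 100% = ellipticine 6 µM median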
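Material: SV40-immortalized XiGFP fibroblast cells, line 68-5-11 | Buffer or medium: DMEM containing 5-aza-dC | Dosing: One concentration, pinned | Times: 3 d treatment, 15 min room-temperature fixation | Controls: Ellipticine 6 µM positive control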
* marks the source's active call; other numbers are inactive results; ? = inconclusive; · = no result shown.

SMILES	EWS-Fli block	TROY signal inh	TWEAK-Fn14 inh	LGR2 inh	FN deposit inh	XiGFP reactiv
COc1cc(C(=O)N2CCN(c3cccc(C)c3C)CC2)cc(OC)c1OC	61.3*	7.6	2.4	6.0	0.8	0.4
O=C(Nc1ccc(NC(=O)c2ccco2)nc1)c1ccco1	40.1	12.5	73.6*	60.4*	·	0.0
CC(C)NC(=O)N(C)C[C@H]1Oc2ccccc2CC(=O)N(C)C[C@@H]1C	·	·	·	·	-14.1	0.3
CC(C)(C)c1nc(NC(=O)Nc2ccccc2)sc1Br	-63.3	22.6	61.1*	2.0	-1.9	0.0
C=C(C)COc1ccc(-c2[nH]ncc2-c2ccc(OC)c(OC)c2)c(O)c1	·	38.5	43.1	·	·	·
Cc1ccc(Cc2c(C)c(C#N)c3[nH]c4ccccc4n3c2=O)cc1	25.8	59.7*	61.4*	11.1	2.6	-0.1
O=C(c1nnsc1S(=O)(=O)c1ccc(Cl)cc1)N1CCOCC1	1.0	67.6*	90.6*	102.1*	10.9	0.0
Cc1ccc(O)c(N=Cc2cc(Cc3ccccc3)cc([N+](=O)[O-])c2O)c1	10.8	52.3*	3.9	-19.2	·	0.0
O=C(NCCCc1ccccc1)c1cccc(NC(=O)C2CCCCC2)c1	-7.5	0.6	54.1*	1.0	1.2	0.1
Cc1ccc2nc(NC(=O)C3CCN(S(=O)(=O)c4cccc5nsnc45)CC3)sc2c1	·	42.3	92.2*	26.8	3.0	-0.1
Cc1ccc(O)c(C(=O)c2cnc3c(c2)COc2ccccc2-3)c1	·	5.7	63.3*	·	-9.9	·
C/C(=N\NC(=O)C1CC1(c1ccccc1)c1ccccc1)c1cccc([N+](=O)[O-])c1 (stereo unspecified)	-1.2	-1.9	-18.8	·	2.0	0.1
O=C1/C(=C\c2cccc(O)c2O)SC(=S)N1Cc1ccccc1	44.6	16.0	33.3	·	22.1	0.1
CC(C)NC(=O)N(C)C[C@@H]1Oc2ncc(-c3cccc(C#N)c3)cc2C(=O)N([C@@H](C)CO)C[C@@H]1C	·	·	·	·	-1.0	0.3
S=C(Nc1ccccc1)Nc1ccc(OCc2ccc(Cl)cc2Cl)cc1	·	80.8*	31.9	·	·	·
Cc1nn(-c2ccccc2)c(Cl)c1CN(C(=O)CCl)c1ccc(Cl)cc1	·	3.2	-2.4	-0.3	-3.4	1.9
CN(C)CC1CCC/C(=C\c2ccc(OC(=O)/C=C/c3ccccc3)cc2)C1=O (stereo unspecified)	-5.4	3.1	-9.9	1.9	-8.2	0.3
O=C(CCl)N=c1sccn1Cc1ccc(Cl)cc1Cl	20.9	21.2	55.0*	·	25.0	1.1
CCCNC(=O)N1CC2(C1)[C@H](c1ccccc1)[C@@H](CO)N2Cc1ccccc1	-6.0	·	·	-6.8	-24.5	0.3
C=C(C)COc1ccc(-c2n[nH]c(C)c2-c2ccc(OC)c(OC)c2)c(O)c1	61.5*	27.0	-7.9	-4.9	3.8	-0.1
Cc1nn(CC(=O)c2ccccc2Cl)c(C)c1[N+](=O)[O-]	-34.8	57.4*	52.0*	-63.8	3.5	0.2
COc1ccccc1C(=O)Nc1ccc(NC(=O)c2ccco2)cn1	-130.7	-55.6	-2.4	-40.0	-0.3	·
Cc1noc(C)c1NC(=O)N(C)C[C@H]1Oc2ccc(NC(=O)Cc3cn(C)c4ccccc34)cc2C(=O)N([C@@H](C)CO)C[C@@H]1C	-5.1	·	·	-6.7	·	-1.3
O=C1CN(S(=O)(=O)c2ccccc2)C[C@H]2[C@@H](c3ccc(C#CCc4ccccc4)cc3)[C@@H](CO)N12	6.6	·	·	7.0	·	0.2
CC(=Cc1ccccc1)C(=O)c1ccccc1	-5.9	-16.1	-6.6	1.9	·	0.0
SMILES	EWS-Fli block	TROY signal inh	TWEAK-Fn14 inh	LGR2 inh	FN deposit inh	XiGFP reactiv
CC(C)NC(=O)Nc1ccc2c(c1)C(=O)N([C@@H](C)CO)C[C@@H](C)[C@@H](CN(C)C(=O)NC(C)C)O2	-3.0	·	·	-0.4	·	0.4
CCCc1cc(=O)[nH]c(SCC(=O)c2cc(C)n(CC(F)(F)F)c2C)n1	4.6	8.8	-16.2	19.4	-9.5	0.2
Cc1noc(C)c1NC(=O)Nc1ccc2c(c1)C(=O)N([C@H](C)CO)C[C@@H](C)[C@H](CN(C)C(=O)Nc1ccccc1)O2	-5.1	·	·	7.5	·	-0.2
COc1ccc(N2C(=O)CCC2(C#N)c2ccc(OC)cc2)cc1 (stereo unspecified)	·	-3.5	-10.7	·	-5.7	·
Cc1noc(C)c1NC(=O)Nc1ccc2c(c1)CC(=O)N([C@H](C)CO)C[C@H](C)[C@@H](CN(C)S(=O)(=O)c1c(C)noc1C)O2	·	·	·	·	3.0	-0.1
Cc1cccc(C)c1N1CCN(C(c2cc3ccccc3o2)c2nnnn2C(C)(C)C)CC1 (stereo unspecified)	·	26.5	53.2*	·	·	·
CN1CCN(C(=O)C[C@@H]2CC[C@H]3[C@@H](COC[C@@H](O)CN3S(=O)(=O)c3cccc(Cl)c3)O2)CC1	-45.1	·	·	2.3	-11.7	0.1
CC(C)(C)c1ccc(-c2nnc3sc(-c4ccccn4)nn23)cc1	19.0	71.9*	73.9*	14.1	-8.7	0.2
C[C@@H]1CN([C@@H](C)CO)C(=O)c2cc(NC(=O)Nc3cccc4ccccc34)ccc2O[C@@H](C)CCCCO[C@H]1CN(C)CC1CCCCC1	90.7*	·	·	8.6	·	-1.1
CNC(=O)c1nnsc1S(=O)(=O)c1ccc(Cl)cc1	57.7*	69.2*	58.8*	102.6*	·	0.0
C#CC(=O)N(c1ccc(OC)cc1OC)C(C(=O)NC1CCCC1)c1cccs1 (stereo unspecified)	61.3*	5.0	37.2	96.7*	29.4	0.1
O=S(=O)(Nc1nc2ccccc2nc1Nc1ccc2c(c1)OCO2)c1ccc(F)cc1	·	57.8*	60.5*	41.7	4.7	0.1
COc1ccc(S(=O)(=O)Nc2ccc3c(c2)C(=O)N([C@H](C)CO)C[C@H](C)[C@H](CN(C)Cc2ccc(C(=O)O)cc2)OCCCC[C@@H](C)O3)cc1	-5.6	·	·	-8.6	·	-1.0
Brc1ccc(-c2nc(-c3ccccn3)no2)o1	·	55.8*	91.3*	75.2*	·	·
CS(=O)(=O)N(CC(=O)N1CCN(c2cccc(Cl)c2)CC1)C1CCCCC1	·	17.7	66.8*	·	·	·
Cc1ccc2nc(N(CCCN(C)C)C(=O)c3ccc(S(=O)(=O)N(C)C)cc3)sc2c1	·	-10.8	4.1	-13.9	3.2	0.1
C=CCNC(=O)c1cc(-c2ccncc2)nc2c(C)cc(C)cc12	3.5	84.2*	-8.1	0.2	-2.2	0.0
CC(=O)n1cc([C@@H]2C=C(C(=O)N3CCN(Cc4ccccc4)CC3)O[C@H](OCCCCO)C2)c2ccccc21	2.2	·	·	·	·	·
Cc1ccc(Cl)cc1N1CCN(C(=O)c2cn(C)c(=O)c3c2c2ccccc2n3C)CC1	54.3*	11.3	15.6	7.5	·	·
